In PMC3528315 (The FASEB Journal, 2013):
“Also recorded” adds a separate entry of the source. Read-outs that look alike come from different tables or passages of the source.

Key:
DA rats = settings: cited from earlier work
[1] = test system: circulating polyclonal anti-MBP Abs from DA rats; format: binding; settings: SPR; DA rats immunized with MBP63–81
DA rats with EAE [2] = test: EAE treatment with mSUV-encapsulated MBP peptides, disease scores; format: in vivo, Dark Agouti (DA) rats; settings: for disease course / therapeutic effect in words: 6 daily s.c. injections from d 7 after EAE induction, mean disease score; for delta: ranking of overall difference in MDS from the placebo group: ascending series, placebo = empty mSUV
[3] = test system: Spinal cords of DA rats with EAE; test: Spinal cord histology, gliosis and demyelination; format: in vivo, Dark Agouti (DA) rats
Procedure, shortened: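 Symptomatic EAE DA rats were dosed subcutaneously once daily for 6 d and followed for 28 d. Paraffin-embedded spinal cord sections were stained with hematoxylin–eosin and luxol fast blue and scored blind on 0–3 scales. Gliosis grades were mild (5–10 cells/focus), moderate (10–50 cells/focus) and severe (>50 cells/focus), and demyelination ran from none (0) to severe (3).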

[4] = test system: autoAbs to full-length MBP; test: Serum anti-MBP autoAbs; format: in vivo, DA rats; settings: ELISA, vs control/placebo group
Procedure, shortened: (§1)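 Wells were coated overnight at 4°C with MBP or Trx-fused MBP peptides (10 μg/ml, 100 mM carbonate/bicarbonate, pH 9.0) and blocked with 2% BSA for 1 h at 37°C. Rat sera were diluted 100- to 50,000-fold in PBS-Tween/0.5% BSA, with 5 USP units/ml heparin for MBP, and incubated 1 h at 37°C. HRP anti-rat (1:4000, 1 h, 37°C) and TMB followed, with a phosphoric acid stop and OD₄₅₀ read-out.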

[5] = test system: autoAbs to MBP epitope 81–103; test: Serum autoAbs; format: in vivo, DA rats; settings: ELISA, vs control/placebo group
Procedure, shortened: as §1

[6] = test system: autoAbs to MBP epitope 146–170; test: Serum autoAbs; format: in vivo, DA rats; settings: ELISA, vs control/placebo group
Procedure, shortened: as §1

IL-2 = test: Immunostaining of spinal cord for IL-2; format: in vivo, DA rats; settings: immunohistochemistry
Procedure, shortened: (§2)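 EAE DA rats with symptoms got single daily subcutaneous injections of liposome formulations, reference drug or placebo for 6 d and were followed for 28 d. Spinal cords were fixed, dehydrated and paraffin-embedded, and sections were immunostained for IL-2, IFNγ or BDNF per the antibody makers' protocols. Scoring was blinded, against nonimmunized rats and untreated EAE rats.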

IFNγ = test: Immunostaining of spinal cord for IFNγ; format: in vivo, DA rats; settings: immunohistochemistry
Procedure, shortened: as §2

BDNF = test: Immunostaining of CNS / spinal cord for BDNF; format: in vivo, DA rats; settings: immunohistochemistry, vs placebo
Procedure, shortened: as §2

[7] = test system: regulatory Th2 cells; BDNF expression; settings: cited from earlier work
DA rats with EAE [8] = test: EAE treatment with p1 as such or encapsulated in SUV / mSUV; format: in vivo, Dark Agouti (DA) rats; settings: s.c.; mean disease score vs no treatment; p1 n=8, p1 SUV n=10, p1 mSUV n=9

MBP62–75: major encephalitogenic peptide in DA rats (WLKQSRSPLPSHAR; UniProt P02688 62-75, looked up, fragment)
immunodominance of encephalitogenic peptide in DA rats (DA rats): not immunodominant

GPBP68–88: fragment of the guinea pig myelin basic protein (HYGSLPQKSQRSQDENPVVHF; UniProt P25188 68-88, looked up, fragment)
capability to induce EAE in DA rats (DA rats): slightly

MDHARHGFLPRH
binding of autoAbs [1]: not detected

glatiramer acetate [Copaxone]
median maximum disease score vs placebo (DA rats with EAE [2]; 6 daily s.c. injections from d 7, Wilcoxon test, P < 0.05): significantly differed from the placebo group
disease course / therapeutic effect in words (DA rats with EAE [2]): significantly suppressed protracted EAE
delta: ranking of overall difference in MDS from the placebo group (DA rats with EAE [2]): p1 ≪ p2 mSUV ≈ p3 mSUV < p1 mSUV ≈ Copaxone < p123 mSUV
degree of demyelination, luxol fast blue staining [3]: reduced
serum concentration of autoAbs to full-length MBP [4]: significant decrease
serum autoAbs to MBP epitope 81–103 [5]: down-regulated
serum autoAbs to MBP epitope 146–170 [6]: down-regulated
IL-2 in spinal cord (IL-2): significantly down-regulated
IFNγ in spinal cord (IFNγ): significantly down-regulated
BDNF in CNS (BDNF): enhanced production of BDNF
induction of regulatory Th2 cells, cytokines and BDNF [7]: known to stimulate BDNF expression
induction of regulatory Th2 cells, cytokines and BDNF ([7]; listed as glatiramer acetate): induces the population of regulatory Th2 cells to become capable of crossing the BBB and producing anti-inflammatory cytokines IL-4, IL-6, IL-10, and brain-derived neurotrophic factor

p1: immunodominant MBP peptide MBP46–62, as such (without liposomes) (FGEADANQNNGTSSQDT; UniProt P02686 46-62, looked up, fragment)
therapeutic effect on EAE (DA rats with EAE [8]): no detectable therapeutic effect
disease course / therapeutic effect in words (DA rats with EAE [2]): no therapeutic effect; also recorded: no detectable therapeutic activity
delta: ranking of overall difference in MDS from the placebo group (DA rats with EAE [2]): p1 ≪ p2 mSUV ≈ p3 mSUV < p1 mSUV ≈ Copaxone < p123 mSUV

GPBP62–84: fragment of the guinea pig myelin basic protein (HAARTTHYGSLPQKSQRSQDENP; UniProt P25188 62-84, looked up, fragment)
capability to induce EAE in DA rats (DA rats): capable to induce EAE in DA rats
